An excerpt weighted towards active compounds, which were near 3.4% of everything screened.
CHRM1 PAM: human CHRM1 positive allosteric modulation; 0.088% of 360,000 active; P11229; CHO-K1 hM1, Fluo-8 calcium fluorescence, ACh EC20; 0% = ACh EC20, 100% = maximal ACh; activation, % at 3 µM; in the data active = activation above about 19%, passing the limit was not always enough
Target sequence (P11229 whole entry, looked up): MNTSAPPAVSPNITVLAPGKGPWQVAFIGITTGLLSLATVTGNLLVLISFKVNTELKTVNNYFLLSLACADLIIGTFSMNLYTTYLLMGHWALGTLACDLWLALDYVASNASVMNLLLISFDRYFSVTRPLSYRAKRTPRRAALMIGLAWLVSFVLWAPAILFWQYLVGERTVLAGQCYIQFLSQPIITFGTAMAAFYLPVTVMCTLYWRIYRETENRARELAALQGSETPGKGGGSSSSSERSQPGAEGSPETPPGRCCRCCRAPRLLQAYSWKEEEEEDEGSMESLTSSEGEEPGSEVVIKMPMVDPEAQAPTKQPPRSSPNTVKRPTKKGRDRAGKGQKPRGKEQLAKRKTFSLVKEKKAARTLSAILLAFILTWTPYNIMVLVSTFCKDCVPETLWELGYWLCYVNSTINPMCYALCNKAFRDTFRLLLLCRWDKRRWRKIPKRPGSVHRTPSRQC
M1 antag: antagonists of human M1 muscarinic receptor; 1.3% of 360,000 active; CHO-K1 hM1, Fluo-8 calcium fluorescence, ACh EC80 antagonist; P11229; inhibition, % at 3 µM;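 active = percent inhibition above its own plate's cutoff, namely the mean of that plate's compound wells plus 3 SD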;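 also: peak over basal fluorescence ratio during 140 s after agonist addition; 0% = ACh EC80 plus DMSO and 100% = DMSO alone without agonist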
TAAR1 antagonist: human TAAR1 antagonism; inhibition, % at 3 µM; 1.5% of 360,000 active; Q96RJ0; CHO RD-HGA16 TAAR1, Fluo-8 calcium fluorescence, antagonist;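 active = inhibition above a per-plate cutoff, the mean inhibition of test compounds on that plate plus 3 SD, cut at about 49% in these data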;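 also: 0% = DMSO plus EC80 beta-PEA response and 100% = DMSO alone without agonist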
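Assay system: RD-HGA16 CHO cells with stable hTAAR1 and Gα16 / Reagent: EC80 β-phenethylamine stimulus / Doses: 3 µM, single point / Timing: dye loading 75 min at 37 °C, then 30 min room temperature / Measured by: Fluo-8 intracellular calcium dye fluorescence, real-time kinetic reads / Controls: vehicle wells and EC80 agonist wells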
M1 ag: activates human CHRM1 receptor. P11229. 0.33% of 360,000 active. CHO-K1 hM1, Fluo-8 calcium fluorescence, agonist mode; 0% DMSO, 100% acetylcholine EC100. activation, % at 3 µM;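 active = activation above the run's mean compound activation plus 3 SD, cut at about 16% in these data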;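 also: peak over basal fluorescence ratio within a 140 s kinetic read after compound addition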
TAAR1 ag: agonists of human TAAR1. Q96RJ0. CHO RD-HGA16 TAAR1, Fluo-8 calcium fluorescence; vehicle wells 0%, saturating PEA agonist 100%. activation, % at 3 µM. 0.99% of 360,000 active. AID 624467;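 active = activation above the mean activation of all test compounds in the run plus 3 SD, cut at about 38% in these data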
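test system = CHO RD-HGA16 cells carrying human TAAR1 plus Gα16 | schedule = 17-24 h seeding, 75 min 37 °C dye, 30 min RT | compound dosing = 3 µM single concentration | control set = DMSO and PEA EC100 | replicates = n 1 | signal = Fluo-8 fluorescence, 5 s baseline then 140 s kinetic read | measure = percent activation vs PEA EC100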
An asterisk follows results filed as active; x = no result given.

SMILES | CHRM1 PAM | M1 antag | TAAR1 antagonist | M1 ag | TAAR1 ag
O=C(N/N=C\c1cn(-c2ccccc2)nc1-c1ccccc1)c1ccc2c(c1)OCO2 | -5 | -9 | 55* | -5 | 10
CCCCn1c(N)c(N(C)C(=O)c2ccc(OCC3CCCO3)cc2)c(=O)[nH]c1=O (stereo unspecified) | -1 | 7 | -8 | -3 | -1
O=C(CCSCc1ccc(Cl)cc1)NCCc1ccccc1 | 5 | 4 | 5 | -2 | 2
CC(=O)c1c(C)n(CC(=O)NCc2ccco2)c2ccccc12 | -9 | 35* | -7 | -3 | 0
O=C(COc1ccccc1)Nc1nc(-c2ccc(S(=O)(=O)N3CCOCC3)cc2)cs1 | -15 | 28 | 55* | 1 | 20
COc1cccc(CNc2ccc(F)c([N+](=O)[O-])c2)c1O | -15 | 90* | 10 | 3 | 1
CCNC(=S)Nc1ccc(C)c(Cl)c1 | 2 | -1 | 5 | -5 | 2
CCC(=O)c1ccccc1OCCCN1CCC(Cc2ccccc2)CC1 | -27 | 92* | -13 | -3 | 19
CCC1Oc2ccc(C)cc2N(CC(=O)N(Cc2ccc(C)o2)C2CC(C)(C)NC(C)(C)C2)C1=O (stereo unspecified) | -10 | 29* | -21 | -2 | -1
CN1CCN(c2nc3c(c(=O)n(C)c(=O)n3C)n2Cc2ccccc2Cl)CC1 | -28 | 57* | -5 | -10 | 0
COc1ccc(NC(=O)CSc2nnc(-c3ccc(F)cc3)o2)cn1 | -8 | 14 | -5 | -4 | 2
COc1ccc(C)cc1NC(=O)C1CCN(S(=O)(=O)c2cccc3cccnc23)CC1 | -6 | 1 | 22 | 1 | 9
CCN1CCCC1CNc1ccc(S(C)(=O)=O)cc1[N+](=O)[O-] (stereo unspecified) | -4 | 15 | 10 | -8 | -4
CC(C)(C)c1ccc(OCCC(=O)OCC(=O)N2c3ccccc3NC(=O)C2(C)C)cc1 | -13 | 34* | 93* | 2 | 9
COc1ccc(NC(=O)Cc2ccccc2)cn1 | 10 | -12 | -29 | -4 | 4
CCn1c(N2CCN(C(=S)NCC(C)C)CC2)nc2ccccc21 | -24 | 39* | 13 | -7 | 9
COc1cccc(/C(C#N)=C/c2c(-c3ccc(Cl)cc3)nc3c(C)cccn23)c1 | -22 | 48* | 26 | -5 | 1
COc1ccc(S(=O)(=O)NCCC(=O)OCc2cc(=O)oc3cc(C)ccc23)cc1[N+](=O)[O-] | -16 | 48* | 36 | -1 | 9
CC(Oc1ccccc1)C(=O)Nc1ccc(C(N)=O)cc1 (stereo unspecified) | 3 | -4 | 2 | -3 | 12
CCc1nc2ccc(C(=O)N(C)CCCN(C)C)cn2c1N(C)Cc1cc2ccccc2s1 | -26 | 38* | -21 | -8 | 4
O=C(CSc1nnc(NC2CCCCC2)s1)Nc1ccc2c(c1)C(=O)c1ccccc1C2=O | 9 | 1 | -13 | 3 | 0
O=C(Nc1ccc(CN2CCOCC2)cc1)c1ccc(-c2cccc(Cl)c2)o1 | 1 | 2 | -2 | -1 | 21
COC(=O)C1(C(=O)OC)C[C@H](c2ccc(OC)cc2)N(Cc2ccccc2OC)[C@@H]1c1ccc(OC)cc1 | x | x | -21 | x | 0
O=C(Cc1ccccc1)N1CCC(c2nc3ccccc3[nH]2)CC1 | -5 | 12 | 19 | -3 | 1
Cc1ccc(C)c(-n2sc3ccc(F)cc3c2=O)c1 | -4 | 4 | 51* | 3 | 45*
SMILES | CHRM1 PAM | M1 antag | TAAR1 antagonist | M1 ag | TAAR1 ag
CCN(CC)S(=O)(=O)c1cc(NC(=O)CNc2cccc(S(=O)(=O)N3CCOCC3)c2)ccc1C | 3 | 10 | 34 | -3 | 5
CCCCc1c(-c2ccccc2OC)ncn1Cc1ccc(Br)cc1 | x | x | 27 | x | 2
CN(Cc1ccc(Cl)cc1)C(CCc1ccccc1)C(=O)NC1CCCCC1 (stereo unspecified) | -3 | -18 | -29 | -3 | 0
Cc1ccc(S(=O)(=O)N2[C@@H](c3ccc(Cl)cc3)C(C(=O)O)=CC[C@H]2c2ccc(Cl)cc2)cc1 | 5 | -5 | 55* | -7 | 2
O=C1N(c2ccccc2)C[C@@H]2C[C@@H](c3cccc4c3OCO4)N3CCC[C@@]123 | -30 | 49* | 11 | -12 | 0
CC1CCN(Cc2ccc(NC(=O)C3CCN(c4nnc(-n5cccc5)s4)CC3)cc2)CC1 | -35 | 97* | -22 | -14 | 2
Cc1ccc(S(=O)(=O)N2[C@H](CC(=O)c3cccs3)OC[C@@H]2C(C)C)cc1 | x | x | -17 | x | 5
Cc1cc(C)[n+](-c2ccc(C(C)C)cc2)c2[nH]c(=O)[nH]c(=O)c12 | -22 | 55* | -3 | -10 | 1
CCN(CC)CCNC(=O)c1ccc(NC(=O)COc2ccc3c(c2)CCC3)cc1 | -26 | 45* | -3 | -7 | 14
COc1cccc(C(C)(O)c2nc(-c3cccc(C(C)C)c3)cs2)c1 (stereo unspecified) | 15 | -13 | 25 | 3 | -1
CCCc1ccc2c(C)cccc2n1 | x | x | -2 | x | 0
O=C1COc2ccccc2C(c2nc3ccccc3[nH]2)N1C1CC1 (stereo unspecified) | x | x | -3 | x | 2
CN1C[C@@H]2[C@@H]3C(=O)N(Cc4ccccc4)C(=O)[C@@H]3[C@](Cc3ccccc3)(C1=O)N2C(=O)c1ccc(C(C)(C)C)cc1 | -4 | 7 | 17 | -1 | 42*
Cc1ccc(CN2C(=O)[C@H]3Cc4c([nH]c5ccccc45)C(C)(C)N3C2=O)cc1 | 8 | 0 | 42 | -1 | 13
O=C(COc1ccc(/C=N/NC(=O)c2ccncc2)cc1)Nc1cccc([N+](=O)[O-])c1 | 5 | 9 | 15 | 4 | 5
OCC1(CCc2ccccc2)CCCN(C/C=C/c2ccccc2)C1 (stereo unspecified) | -25 | 35* | -12 | -9 | 8
CC1CCCCN1CC(=O)Nc1ccc(Oc2ccccc2)cc1 (stereo unspecified) | -25 | 69* | -3 | -6 | 15
O=S(=O)(c1cc(O)ccc1O)c1cccc2c(S(=O)(=O)c3cc(O)ccc3O)cccc12 | 2 | -2 | 2 | 1 | 13
COc1ccc(NC(=O)Cn2nnc(-c3ccccc3NC(=O)c3ccco3)n2)cc1 | 1 | -3 | 8 | 11 | 9
COc1ccccc1CN1CCNC(=O)C1CC(=O)NC1Cc2ccccc2C1 (stereo unspecified) | 0 | 0 | -14 | -4 | 41*

Screening data as filed in PubChem.
